In ChEMBL document CHEMBL1145636, “Discovery of a novel and potent series of thieno[3,2-b]pyridine-based inhibitors of c-Met and VEGFR2 tyrosine kinases” (Bioorg Med Chem Lett, 2008):
In brackets after ≈: the same amount, converted by molar mass. One block for each compound: values may come before it.

Columns and labels:
[1] = target: T1, Vascular endothelial growth factor receptor 2 (Homo sapiens, UniProt P35968); experiment: Inhibition of GST tagged VEGFR2 expressed in Sf9 cells
Outline: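 GST-fused VEGFR2 catalytic domain, baculovirus-expressed in Sf9 cells (MOI 0.1), glutathione-agarose purified; 5 nM enzyme preincubated with inhibitor and Mg-ATP on ice 4 min, then reacted on immobilized poly(Glu4,Tyr) at 30 °C for 10 min in 60 mM Hepes pH 7.5, MgCl2/MnCl2; ATP 0.6 (2× Km); Eu anti-phosphotyrosine TR-fluorescence; seven concentrations in triplicate, four-parameter IC50 fit.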

[2] = target: T2, Hepatocyte growth factor receptor (Homo sapiens, UniProt P08581); experiment: Inhibition of GST tagged c-Met expressed in High Five cells
Target sequence in this assay (P08581 whole entry, the tested form may be a part): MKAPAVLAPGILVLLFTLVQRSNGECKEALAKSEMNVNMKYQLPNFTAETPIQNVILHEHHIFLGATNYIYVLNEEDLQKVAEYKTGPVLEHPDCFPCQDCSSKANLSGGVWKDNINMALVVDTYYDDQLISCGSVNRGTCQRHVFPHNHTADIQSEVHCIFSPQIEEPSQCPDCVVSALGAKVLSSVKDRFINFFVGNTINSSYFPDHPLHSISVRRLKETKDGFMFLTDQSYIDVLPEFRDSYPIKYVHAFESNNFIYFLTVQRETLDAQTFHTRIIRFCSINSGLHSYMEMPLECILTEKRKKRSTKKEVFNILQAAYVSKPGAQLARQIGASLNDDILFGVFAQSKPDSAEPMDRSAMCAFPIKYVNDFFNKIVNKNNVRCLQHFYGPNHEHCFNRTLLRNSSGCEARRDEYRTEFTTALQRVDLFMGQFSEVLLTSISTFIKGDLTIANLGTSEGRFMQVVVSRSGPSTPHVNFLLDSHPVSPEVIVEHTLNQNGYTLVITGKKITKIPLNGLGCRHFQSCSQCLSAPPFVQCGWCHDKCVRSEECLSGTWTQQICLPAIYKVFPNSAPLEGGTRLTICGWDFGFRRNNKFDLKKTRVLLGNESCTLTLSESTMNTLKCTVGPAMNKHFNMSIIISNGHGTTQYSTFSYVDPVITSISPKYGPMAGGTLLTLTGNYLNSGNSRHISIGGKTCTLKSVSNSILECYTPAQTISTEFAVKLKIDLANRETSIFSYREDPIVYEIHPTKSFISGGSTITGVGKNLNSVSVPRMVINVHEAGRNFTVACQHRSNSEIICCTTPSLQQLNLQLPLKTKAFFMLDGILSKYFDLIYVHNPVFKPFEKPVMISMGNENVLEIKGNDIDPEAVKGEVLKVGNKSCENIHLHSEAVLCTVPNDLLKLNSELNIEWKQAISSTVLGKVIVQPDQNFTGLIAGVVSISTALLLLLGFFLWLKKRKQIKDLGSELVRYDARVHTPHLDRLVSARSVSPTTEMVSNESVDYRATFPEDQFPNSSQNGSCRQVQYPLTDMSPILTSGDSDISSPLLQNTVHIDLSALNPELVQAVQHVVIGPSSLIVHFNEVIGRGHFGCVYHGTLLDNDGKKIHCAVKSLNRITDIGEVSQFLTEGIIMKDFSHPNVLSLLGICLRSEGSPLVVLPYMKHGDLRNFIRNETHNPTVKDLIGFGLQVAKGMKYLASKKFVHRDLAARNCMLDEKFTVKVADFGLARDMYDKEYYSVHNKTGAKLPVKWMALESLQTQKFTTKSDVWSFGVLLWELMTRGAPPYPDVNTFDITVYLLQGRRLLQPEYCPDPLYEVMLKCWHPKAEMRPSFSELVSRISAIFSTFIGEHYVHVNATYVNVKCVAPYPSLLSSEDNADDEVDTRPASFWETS

[3] = target: T2, Hepatocyte growth factor receptor; experiment: Inhibition of TPR-Met fusion protein assessed as Y1230-34-35 phosphorylation
Target sequence in this assay (P08581 25-1390 limits assumed): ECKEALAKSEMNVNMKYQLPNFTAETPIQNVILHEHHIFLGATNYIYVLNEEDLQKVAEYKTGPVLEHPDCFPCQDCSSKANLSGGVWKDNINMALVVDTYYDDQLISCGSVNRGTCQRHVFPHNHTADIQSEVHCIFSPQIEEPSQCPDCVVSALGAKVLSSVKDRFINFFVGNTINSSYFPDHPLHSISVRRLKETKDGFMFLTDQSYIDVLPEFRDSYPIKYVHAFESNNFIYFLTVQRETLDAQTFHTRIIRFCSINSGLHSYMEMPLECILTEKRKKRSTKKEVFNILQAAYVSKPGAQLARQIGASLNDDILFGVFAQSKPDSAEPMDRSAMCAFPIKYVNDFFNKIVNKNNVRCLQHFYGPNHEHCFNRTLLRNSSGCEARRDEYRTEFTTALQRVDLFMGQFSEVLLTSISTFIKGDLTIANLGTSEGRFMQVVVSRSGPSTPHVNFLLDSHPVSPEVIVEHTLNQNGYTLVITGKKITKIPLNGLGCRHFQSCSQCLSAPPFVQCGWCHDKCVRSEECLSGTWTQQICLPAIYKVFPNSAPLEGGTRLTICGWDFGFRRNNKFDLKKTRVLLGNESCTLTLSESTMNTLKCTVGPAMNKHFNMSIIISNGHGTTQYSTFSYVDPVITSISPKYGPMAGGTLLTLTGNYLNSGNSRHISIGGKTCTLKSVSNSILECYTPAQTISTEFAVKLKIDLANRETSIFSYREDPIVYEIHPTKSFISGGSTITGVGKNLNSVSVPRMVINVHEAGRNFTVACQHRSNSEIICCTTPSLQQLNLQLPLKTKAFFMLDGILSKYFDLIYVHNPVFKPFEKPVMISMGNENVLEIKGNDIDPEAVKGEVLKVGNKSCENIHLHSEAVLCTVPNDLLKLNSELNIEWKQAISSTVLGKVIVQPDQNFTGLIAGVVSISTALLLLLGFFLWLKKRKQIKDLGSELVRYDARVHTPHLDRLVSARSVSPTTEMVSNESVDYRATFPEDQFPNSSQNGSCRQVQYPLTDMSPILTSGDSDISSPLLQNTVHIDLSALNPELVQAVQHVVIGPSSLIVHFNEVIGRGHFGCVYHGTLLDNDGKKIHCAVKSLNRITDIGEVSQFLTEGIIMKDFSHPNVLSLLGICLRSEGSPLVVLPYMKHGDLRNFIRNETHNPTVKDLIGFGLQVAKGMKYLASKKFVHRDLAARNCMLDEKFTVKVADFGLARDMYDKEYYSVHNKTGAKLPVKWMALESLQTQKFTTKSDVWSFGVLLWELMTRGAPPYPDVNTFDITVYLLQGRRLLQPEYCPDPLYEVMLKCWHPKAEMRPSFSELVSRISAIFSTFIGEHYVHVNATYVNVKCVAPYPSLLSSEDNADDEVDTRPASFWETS

[4] = Solubility of compound; assay type: physicochemical
[5] = target: Macrophage-stimulating protein receptor (Homo sapiens) (UniProt Q04912); experiment: Inhibition of Ron at 100 nM
Outline: (§1)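 Radiometric protein kinase assays run through an outsourced kinase selectivity screening service; test agent at 100 nM, percent inhibition of each enzyme reported.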

[6] = Tmax in Sprague-Dawley rat at 5 mg/kg, po; assay type: ADME, organism-based; design: dose 5 mg/kg, route oral; conditions: in vivo
[7] = Cmax in Sprague-Dawley rat at 5 mg/kg, po; assay type: ADME, organism-based; design: dose 5 mg/kg, route oral; conditions: in vivo
[8] = target: Tyrosine-protein kinase JAK2 (Homo sapiens) (UniProt O60674); experiment: Inhibition of JAK2 at 100 nM; outline: as §1
[9] = target: Tyrosine-protein kinase ABL1 (Homo sapiens) (UniProt P00519); experiment: Inhibition of Abl at 100 nM; outline: as §1
[10] = target: Serine/threonine-protein kinase Chk1 (Homo sapiens) (UniProt O14757); experiment: Inhibition of CHK1 at 100 nM; outline: as §1
[11] = target: Epidermal growth factor receptor (Homo sapiens) (UniProt P00533); experiment: Inhibition of EGFR at 100 nM; outline: as §1
[12] = Cmax in Beagle dog at 5 mg/kg, po; assay type: ADME, organism-based, Canis lupus familiaris; design: dose 5 mg/kg, route oral; conditions: in vivo
[13] = target: Mast/stem cell growth factor receptor Kit (Homo sapiens) (UniProt P10721); experiment: Inhibition of c-Kit at 100 nM; outline: as §1
[14] = target: T1, Vascular endothelial growth factor receptor 2; experiment: Inhibition of human VEGFR2-dependent ERK phosphorylation in HUVEC; assay type: cell-based
[15] = Inhibition of JNK1-alpha-1 at 100 nM; outline: as §1
[16] = Oral bioavailability in Sprague-Dawley rat at 5 mg/kg; assay type: ADME, organism-based; conditions: in vivo
Outline: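 An iv reference arm received 2.5 mg/kg (four animals) in DMSO. Plasma was analysed by HPLC-triple-quadrupole MS, and %F was derived from po versus iv exposure.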

[17] = Volume of distribution at steady state in Beagle dog at 0.8 mg/kg, iv or 5 mg/kg, po; assay type: ADME, organism-based, Canis lupus familiaris; conditions: in vivo, read-out: Vdss
[18] = AUC in Sprague-Dawley rat at 5 mg/kg, po; assay type: ADME, organism-based; design: dose 5 mg/kg, route oral; conditions: plasma
[19] = Tmax in Beagle dog at 5 mg/kg, po; assay type: ADME, organism-based, Canis lupus familiaris; design: dose 5 mg/kg, route oral; conditions: in vivo
[20] = test system: COLO 205; experiment: Antitumor activity in human Colo205 cells xenografted mouse assessed as tumor growth inhibition at 20 mg/kg, po once daily after 16 days; assay type: functional; conditions: COLO 205, 384 h, read-out: TGI
Outline: (§2)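 Human tumor xenografts in mice; test agent given orally at 20 mg/kg once daily; efficacy expressed as percent tumor growth inhibition.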

[21] = target: Cytochrome P450 3A4 (Homo sapiens, UniProt P08684); experiment: Inhibition of CYP3A4 at 10 uM; assay type: ADME
[22] = test system: DU-145; experiment: Antitumor activity in human DU145 cells xenografted mouse assessed as tumor growth inhibition at 20 mg/kg, po once daily after 11 days; assay type: functional; conditions: DU-145, 264 h, read-out: TGI; outline: as §2
[23] = target: Vascular endothelial growth factor receptor 1 (Homo sapiens) (UniProt P17948); experiment: Inhibition of VEGFR1 at 100 nM; outline: as §1
[24] = Volume of distribution at steady state in Sprague-Dawley rat; assay type: ADME, organism-based; conditions: in vivo, read-out: Vdss
[25] = test system: HOS-TE85; experiment: Antitumor activity in human MNNGHOS cells xenografted mouse assessed as tumor growth inhibition at 20 mg/kg, po once daily after 26 days; assay type: functional; conditions: HOS-TE85, 624 h, read-out: TGI; outline: as §2
[26] = target: Angiopoietin-1 receptor (Homo sapiens) (UniProt Q02763); experiment: Inhibition of Tie2 at 100 nM; outline: as §1
[27] = target: Vascular endothelial growth factor receptor 3 (Homo sapiens) (UniProt P35916); experiment: Inhibition of VEGFR3 at 100 nM; outline: as §1
[28] = test system: Canis familiaris; experiment: AUC in Beagle dog at 5 mg/kg, po; assay type: ADME, organism-based, Canis lupus familiaris, Plasma; design: dose 5 mg/kg, route oral; conditions: in vivo
[29] = target: High affinity nerve growth factor receptor (Homo sapiens) (UniProt P04629); experiment: Inhibition of TrkA at 100 nM; outline: as §1
[30] = target: Receptor-type tyrosine-protein kinase FLT3 (Homo sapiens) (UniProt P36888); experiment: Inhibition of Flt3 at 100 nM; outline: as §1
[31] = test system: HCT-116; experiment: Antitumor activity in human HCT116 cells xenografted mouse assessed as tumor growth inhibition at 20 mg/kg, po once daily after 14 days; assay type: functional; conditions: HCT-116, 336 h, read-out: TGI; outline: as §2
[32] = target: Insulin-like growth factor 1 receptor (Homo sapiens) (UniProt P08069); experiment: Inhibition of IGF1R at 100 nM; outline: as §1
[33] = Half life in Sprague-Dawley rat at 2.5 mg/kg, iv; assay type: ADME, organism-based; design: dose 2.5 mg/kg, route intravenous; conditions: in vivo
Outline: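 Female Sprague–Dawley rats were given a single iv dose of 2.5 mg/kg (four animals) in DMSO. The test material had >95% chromatographic purity. Plasma was analysed by HPLC with triple-quadrupole MS, and PK parameters were calculated from the concentration–time data.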

[34] = Half life in Beagle dog at 0.8 mg/kg, iv; assay type: ADME, organism-based, Canis lupus familiaris; design: dose 0.8 mg/kg, route intravenous; conditions: in vivo
[35] = test system: Canis familiaris; experiment: Oral bioavailability in Beagle dog at 5 mg/kg; assay type: ADME, organism-based, Canis lupus familiaris; conditions: in vivo
[36] = target: Inhibitor of nuclear factor kappa-B kinase subunit beta (Homo sapiens) (UniProt O14920); experiment: Inhibition of IKK-beta at 100 nM; outline: as §1
[37] = test system: MKN-45; experiment: Antitumor activity in human MKN45 cells xenografted mouse assessed as tumor growth inhibition at 20 mg/kg, po once daily after 13 days; assay type: functional; conditions: MKN-45, 312 h, read-out: TGI; outline: as §2
[38] = Clearance in Sprague-Dawley rat; assay type: ADME, organism-based; conditions: in vivo
[39] = test system: Canis familiaris; experiment: Clearance in Beagle dog at 0.8 mg/kg, iv or 5 mg/kg, po; assay type: ADME, organism-based, Canis lupus familiaris; conditions: in vivo
[40] = target: Glycogen synthase kinase-3 beta (Homo sapiens) (UniProt P49841); experiment: Inhibition of GSK3-beta at 100 nM; outline: as §1
Sequence of Glycogen synthase kinase-3 beta (Homo sapiens) (P49841 whole entry, looked up): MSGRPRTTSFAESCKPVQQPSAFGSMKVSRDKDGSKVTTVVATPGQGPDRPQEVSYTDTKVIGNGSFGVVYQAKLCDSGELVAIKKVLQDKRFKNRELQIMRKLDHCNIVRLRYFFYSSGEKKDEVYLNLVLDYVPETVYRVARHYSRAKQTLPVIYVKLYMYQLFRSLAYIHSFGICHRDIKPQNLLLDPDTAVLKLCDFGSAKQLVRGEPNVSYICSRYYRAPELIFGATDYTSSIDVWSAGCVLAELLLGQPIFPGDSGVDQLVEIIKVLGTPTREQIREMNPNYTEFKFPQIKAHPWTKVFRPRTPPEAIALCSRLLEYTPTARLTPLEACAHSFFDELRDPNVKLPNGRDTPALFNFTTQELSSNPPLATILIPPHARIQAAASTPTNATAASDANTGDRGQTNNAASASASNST

T1 sequence (P35968 whole entry, the tested form may be a part): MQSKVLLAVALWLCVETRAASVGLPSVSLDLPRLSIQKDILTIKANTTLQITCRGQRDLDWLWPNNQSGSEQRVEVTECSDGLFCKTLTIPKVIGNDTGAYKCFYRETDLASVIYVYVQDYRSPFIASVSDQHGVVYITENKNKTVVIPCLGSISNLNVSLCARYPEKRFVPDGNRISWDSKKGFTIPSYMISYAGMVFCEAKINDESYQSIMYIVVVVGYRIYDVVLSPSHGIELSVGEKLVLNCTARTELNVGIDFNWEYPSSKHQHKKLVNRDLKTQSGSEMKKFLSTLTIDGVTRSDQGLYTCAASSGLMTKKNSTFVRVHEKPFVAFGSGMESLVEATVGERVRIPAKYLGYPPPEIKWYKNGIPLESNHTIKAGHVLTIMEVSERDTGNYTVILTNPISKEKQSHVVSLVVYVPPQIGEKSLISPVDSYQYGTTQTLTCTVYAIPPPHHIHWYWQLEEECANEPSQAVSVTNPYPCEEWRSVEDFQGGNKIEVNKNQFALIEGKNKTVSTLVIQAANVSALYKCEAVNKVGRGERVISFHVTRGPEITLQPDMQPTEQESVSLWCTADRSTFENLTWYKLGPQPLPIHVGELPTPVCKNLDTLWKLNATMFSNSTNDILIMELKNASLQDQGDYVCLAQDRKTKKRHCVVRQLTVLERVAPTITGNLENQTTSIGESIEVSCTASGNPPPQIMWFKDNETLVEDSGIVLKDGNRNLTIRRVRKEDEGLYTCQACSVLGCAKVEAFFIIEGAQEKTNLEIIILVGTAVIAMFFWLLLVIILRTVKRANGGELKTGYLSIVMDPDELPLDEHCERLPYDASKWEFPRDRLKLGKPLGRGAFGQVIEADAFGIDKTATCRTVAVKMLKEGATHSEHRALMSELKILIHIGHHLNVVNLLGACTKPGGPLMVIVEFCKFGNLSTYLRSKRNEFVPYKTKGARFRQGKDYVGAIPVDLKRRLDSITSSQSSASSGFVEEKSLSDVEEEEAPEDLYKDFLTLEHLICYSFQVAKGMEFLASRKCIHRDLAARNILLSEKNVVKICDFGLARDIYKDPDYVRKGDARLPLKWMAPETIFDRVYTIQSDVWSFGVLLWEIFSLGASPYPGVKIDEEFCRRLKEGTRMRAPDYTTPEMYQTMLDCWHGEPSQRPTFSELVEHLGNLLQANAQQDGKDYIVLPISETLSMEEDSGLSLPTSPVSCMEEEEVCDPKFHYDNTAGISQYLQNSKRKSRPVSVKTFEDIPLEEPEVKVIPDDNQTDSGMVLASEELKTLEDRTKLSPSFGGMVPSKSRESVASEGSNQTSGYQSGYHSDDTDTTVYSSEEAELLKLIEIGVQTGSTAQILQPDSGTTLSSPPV
Sequence of Serine/threonine-protein kinase Chk1 (Homo sapiens) (O14757 whole entry): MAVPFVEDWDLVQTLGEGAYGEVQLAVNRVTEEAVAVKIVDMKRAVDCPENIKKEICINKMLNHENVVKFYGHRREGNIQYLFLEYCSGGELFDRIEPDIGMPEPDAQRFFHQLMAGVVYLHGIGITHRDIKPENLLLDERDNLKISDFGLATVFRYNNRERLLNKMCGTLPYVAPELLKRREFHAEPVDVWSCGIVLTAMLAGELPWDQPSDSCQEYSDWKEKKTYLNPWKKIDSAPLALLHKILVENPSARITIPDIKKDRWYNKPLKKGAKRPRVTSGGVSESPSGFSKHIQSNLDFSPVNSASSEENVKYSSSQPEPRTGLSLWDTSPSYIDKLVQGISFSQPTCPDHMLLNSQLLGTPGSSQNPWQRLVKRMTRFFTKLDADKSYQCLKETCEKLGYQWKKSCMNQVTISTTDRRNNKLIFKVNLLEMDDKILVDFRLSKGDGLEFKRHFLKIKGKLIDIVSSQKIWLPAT

SMILES: O=C(Cc1ccccc1)NC(=S)Nc1ccc(Oc2ccnc3ccsc23)c(F)c1
IC50 [1]: 1130 nM

SMILES: NC(=O)c1cc2nccc(Oc3ccc(NC(=S)NC(=O)Cc4ccccc4)cc3F)c2s1
IC50 [1]: 129 nM

SMILES: CN1CCN(C(=O)c2cc3nccc(Oc4ccc(NC(=S)NC(=O)Cc5ccccc5)cc4F)c3s2)CC1
IC50 [1]: 344 nM
IC50 [2]: 193 nM

SMILES: CCN(CC)C(=O)c1cc2nccc(Oc3ccc(NC(=S)NC(=O)Cc4ccccc4)cc3F)c2s1
IC50 [1]: 386 nM
IC50 [2]: 114 nM

SMILES: O=C(Cc1ccccc1)NC(=S)Nc1ccc(Oc2ccnc3cc(C(=O)N4CCOCC4)sc23)c(F)c1
IC50 [1]: 289 nM
IC50 [2]: 125 nM

SMILES: O=C(Cc1ccccc1)NC(=S)Nc1ccc(Oc2ccnc3cc(C(=O)N4CCCC4)sc23)c(F)c1
IC50 [1]: 9 nM
IC50 [2]: 54 nM

The next lines start with results.

IC50 [1]: 113 nM
SMILES: O=C(Cc1ccccc1)NC(=S)Nc1ccc(Oc2ccnc3cc(-c4cccnc4)sc23)c(F)c1

IC50 [3]: 22 nM
IC50 [1]: 11 nM
IC50 [2]: 52 nM
SMILES: CCn1cnc(-c2cc3nccc(Oc4ccc(NC(=S)NC(=O)Cc5ccccc5)cc4F)c3s2)c1

IC50 [3]: 20 nM
IC50 [1]: 28 nM
IC50 [2]: 69 nM
SMILES: Cn1ncnc1-c1cc2nccc(Oc3ccc(NC(=S)NC(=O)Cc4ccccc4)cc3F)c2s1

IC50 [1]: 145 nM
IC50 [2]: 60 nM
SMILES: O=C(Cc1ccccc1)NC(=S)Nc1ccc(Oc2ccnc3cc(-c4nncs4)sc23)c(F)c1

IC50 [1]: 346 nM
SMILES: CSc1cc2nccc(Oc3ccc(NC(=S)NC(=O)Cc4ccccc4)cc3F)c2s1

IC50 [1]: 10 nM
solubility [4]: 1.7 µg/mL (≈ 3.28 µM)
SMILES: Cn1ccnc1-c1cc2nccc(Oc3ccc(NC(=S)NC(=O)Cc4ccccc4)cc3F)c2s1

IC50 [3]: 5000 nM
IC50 [1]: 175 nM
IC50 [2]: 63 nM
SMILES: O=C(Cc1ccccc1)NC(=S)Nc1ccc(Oc2ccnc3cc(-c4cncnc4)sc23)c(F)c1

inhibition [5]: 80%
Tmax [6]: 3.5 h
Cmax [7]: 140 nM
inhibition [8]: < 5%
inhibition [9]: 91%
inhibition [10]: < 5%
inhibition [11]: < 5%
Cmax [12]: 210 nM
inhibition [13]: 92%
IC50 [14]: 30 nM
inhibition [15]: < 5%
IC50 [3]: 12 nM
bioavailability [16]: 12%
IC50 [1]: 10 nM
Vd [17]: 1.5 L/kg
solubility [4]: 30 µg/mL (≈ 58 µM)
AUC [18]: 0.74 µM·h
Tmax [19]: 1.1 h
Inhibition [21]: Not Active
inhibition [23]: 91%
Vd [24]: 0.25 L/kg
inhibition [26]: 81%
inhibition [27]: 100%
AUC [28]: 0.74 µM·h
inhibition [29]: 99%
inhibition [30]: 96%
inhibition [32]: < 5%
half-life [33]: 72 min
half-life [34]: 348 min
F [35]: 42%
inhibition [36]: < 5%
clearance [38]: 5.5 mL/min/kg
CL [39]: 1.1 L/kg/h
inhibition [40]: < 5%
SMILES: Cn1cnc(-c2cc3nccc(Oc4ccc(NC(=S)NC(=O)Cc5ccccc5)cc4F)c3s2)c1
inhibition in vivo at 20 mg/kg [20]: 41%
inhibition in vivo at 20 mg/kg [22]: 57%
inhibition in vivo at 20 mg/kg [25]: 61%
inhibition in vivo at 20 mg/kg [31]: 41%
inhibition in vivo at 20 mg/kg [37]: 94%
